Screens: PubChem, several laboratories
Most compounds without a hit are left out; they make up all but 1.8% or so of the library.
Runt-CBFb FRET – blocks binding of human RUNX1 Runt domain to CBFb | Q01196+Q13951 | Cerulean-Runt/Venus-CBFb FRET ratio 530/480, 1 h | inhibition, % at 20 µM | 220,000 compounds, 0.46% hits | AID 1496;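 active = inhibition over about 50% at 20 µM in the single-dose screen, limit read from the data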;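 note: 0% = DMSO wells and 100% = excess unlabeled CBFb competitor control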
Target sequence (Q01196 whole entry, looked up, the tested form may be a part): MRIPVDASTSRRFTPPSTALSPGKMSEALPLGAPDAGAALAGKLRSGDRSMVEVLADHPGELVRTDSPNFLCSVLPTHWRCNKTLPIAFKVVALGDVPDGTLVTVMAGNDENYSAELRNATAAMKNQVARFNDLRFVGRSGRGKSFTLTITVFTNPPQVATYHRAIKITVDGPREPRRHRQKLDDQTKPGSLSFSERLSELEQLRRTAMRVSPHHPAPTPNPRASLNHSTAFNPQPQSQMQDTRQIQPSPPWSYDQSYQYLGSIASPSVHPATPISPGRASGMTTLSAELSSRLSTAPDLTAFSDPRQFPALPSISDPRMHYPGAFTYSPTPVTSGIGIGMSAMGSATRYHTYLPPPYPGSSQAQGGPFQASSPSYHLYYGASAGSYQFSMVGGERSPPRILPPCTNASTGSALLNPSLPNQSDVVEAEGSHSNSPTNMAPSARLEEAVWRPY
Target sequence (Q13951 whole entry, looked up, the tested form may be a part): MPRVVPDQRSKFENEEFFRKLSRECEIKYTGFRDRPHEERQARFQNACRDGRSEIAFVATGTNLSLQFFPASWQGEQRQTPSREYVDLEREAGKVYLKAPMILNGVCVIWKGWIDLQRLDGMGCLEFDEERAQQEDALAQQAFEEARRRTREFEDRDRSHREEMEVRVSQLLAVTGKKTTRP
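System: Cerulean-labeled Runt domain protein | Quantity: 100 nM of each labeled protein | Schedule: 1 h compound exposure, room temperature | Detection: Fluorescence energy transfer, 422 nm excitation, 530/480 nm emission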
Runt-SMMHC FRET – blocks binding of human RUNX1 Runt domain to CBFb-SMMHC. 220,000 compounds, 0.74% hits. inhibition, % at 20 µM. Q01196+Q13951. AID 1434. Cerulean-Runt/Venus-CBFb-SMMHC FRET ratio 530/480, 1 h;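 active = mean inhibition across duplicate retests at 20 µM reaching about 50%, limit read from the data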;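 note: 0% = DMSO wells and 100% = wells with excess untagged CBFb-SMMHC; inhibitors lower the FRET ratio by blocking Runt binding to CBFb-SMMHC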
Platelet DG rel – platelet dense granule release activity; 300,000 compounds, 0.22% hits; inhibition, %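 (compounds screened at 7.5 µM in platelet-rich plasma)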; human platelet-rich plasma, SFLLRN dense granule ATP release, luminescence;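 active = mean replicate score, as percent of positive control, at or above 50; inconclusive = mean below 50 but at least one replicate at or above 50; inactive = mean and every replicate below 50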
Rce1 inh – yeast Ras-converting enzyme inhibition; Q03530; yeast membranes, quenched prenylated peptide cleavage fluorescence; calls only; 290,000 compounds, 0.27% hits; AID 2563;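 active = fall in fluorescence gain of 50% or more versus controls, with final raw signal at or below 3038400; inconclusive = same 50% fall but final raw signal above 3038400; inactive = fall in fluorescence gain under 50%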;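 note: plate controls were neutral control wells for no effect and wells lacking membranes for full effect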
RanGTP-Impb inh – inhibitors of RanGTP-importin-beta interaction, primary screen, biochemical, FRET, CFP-Ran, YFP-importin-beta, homogeneous. cell-free CFP-Ran/YFP-importin-beta FRET ratio. inhibition, % (concentration not given with the values). 300,000 compounds, 1.1% hits;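 active = more than half of the replicate wells show a fall in the fluorescence ratio signal beyond about 16%, limit read from the data, passing the limit was not always enough; inconclusive = exactly half of the replicate wells pass the set limit; inactive = fewer than half of replicates pass the limit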;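 note: 0% = DMSO wells and 100% = Ran loaded with GDP instead of GTP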
Starred values were filed as active, the others as inactive; i = inactive; ? = inconclusive; · = no result shown; + = active, no number.

SMILES | Runt-CBFb FRET | Runt-SMMHC FRET | Platelet DG rel | Rce1 inh | RanGTP-Impb inh
O=C(Nc1nc2ccsc2c(=O)s1)c1ccco1 | 8.0 | 15.9 | 28.3 | i | 3.6
Clc1ccc(/C=N/Nc2nnc(-c3ncc[nH]3)c3ccccc23)cc1 | -6.3 | -4.7 | 7.6 | i | -2.4
Cc1nc(N2CCN(c3ccccn3)CC2)c2c(C)c(C(=O)N3CCN(c4ccccc4F)CC3)sc2n1 | · | · | -13.0 | i | 4.3
CCC1CCCCN1C(=O)NC(=O)c1ccccc1 (stereo not given) | · | · | 10.9 | + | -0.3
CCn1nc(NC(=O)COC)c2cc3cccc(C)c3nc21 | · | · | -4.7 | i | 43.8*
Cc1nc2ccc(NC(=O)c3cccs3)cc2s1 | · | · | 10.2 | i | 1.3
O=C(Nc1ncccn1)c1cc([N+](=O)[O-])cc([N+](=O)[O-])c1 | -1.1 | -0.4 | -12.0 | i | 2.4
Cc1cccc(N(C(=O)c2csnn2)C(C(=O)NC2CCCCC2)c2ccncc2)c1 (stereo not given) | · | · | -8.4 | i | 3.1
Fc1ccc(Nc2nc3ccccc3s2)cc1 | 0.4 | -1.6 | 1.5 | i | 2.9
COCC(C)NC(=O)c1cc2c(ccc3ccccc32)oc1=O (stereo not given) | · | · | -1.6 | i | 29.4*
Cc1cc(=O)[nH]c2ccc(S(=O)(=O)NC3CCCCC3)cc12 | · | · | 63.2* | i | 9.4
COc1cc(NC(=O)CN(C)CCOc2ccccc2)c(C)cc1[N+](=O)[O-] | · | · | 4.0 | i | 0.2
COCCCNC(=S)NCCNc1nc2c(C)c(C)ccc2cc1C#N | 32.4 | 64.4* | · | · | ·
Oc1sc(C=Nc2ccccc2)c2ccccc12 | -34.9 | -111.5 | -0.6 | i | 0.6
CC(=O)c1c(C)[nH]c(C(=O)NCc2ccccc2)c1C | 50.4* | 3.3 | 11.2 | i | -5.5
COc1ccc(C(O)Cn2ccsc2=NC(C)=O)cc1 (stereo not given) | · | · | 19.8 | i | 0.1
CCOC(=O)/C(=C/c1ccc(N2CCC(c3ccccc3)=N2)cc1)C(C)=O | 4.6 | 78.7* | -4.3 | i | -1.6
CCOc1cc(/C=N/NC(=O)c2nnn(-c3nonc3N)c2C)ccc1OCc1cccc(F)c1 | · | · | -4.1 | i | -0.5
Cn1c(Cl)c(/C=N/OC(=O)C(C)(C)C)c2ccccc21 | -3.0 | 2.3 | -8.1 | i | 3.9
CC(C)(C)NCCOc1ccc2ccccc2c1 | 1.9 | -4.1 | -1.6 | i | 31.7*
O=C(COc1ccc2ccc(=O)oc2c1)NCCc1c[nH]c2ccc(F)cc12 | · | · | -3.3 | + | 2.9
C(=N\Nc1nc2ccccc2[nH]1)/c1ccccn1 | -1.4 | 2.0 | 62.0* | i | 2.7
O=C(COc1ncnc2cc([N+](=O)[O-])ccc12)NC(=O)NC1CCCCC1 | 0.1 | 0.6 | -8.2 | + | 0.8
Cn1c(=O)[nH]c(=O)c2c1nc(Br)n2CCSc1ncccn1 | · | 1.1 | 0.5 | i | 4.2
O=C1OCCN1C(=O)[C@H]1[C@H](c2ccc(F)cc2)C(c2ccc(F)cc2)=NN1c1ccc(Br)cc1 | 5.5 | 20.5 | 4.2 | + | 3.7
SMILES | Runt-CBFb FRET | Runt-SMMHC FRET | Platelet DG rel | Rce1 inh | RanGTP-Impb inh
COCCNC(=O)/C(C#N)=C/c1c(N2CC(C)OC(C)C2)nc2ccccn2c1=O (stereo not given) | 47.8 | 82.3* | -3.1 | i | 4.5
Cc1ccccc1OC(C)C(=O)N1CCC(Cc2ccccc2)CC1 (stereo not given) | · | · | -3.4 | + | -1.1
N=c1c(C(=O)NCc2ccc3c(c2)OCO3)cc2c(=O)n3ccccc3nc2n1Cc1cccnc1 | 94.7* | 144.2* | 2.7 | i | 63.1*
Cc1cccn2c(=O)c3cc(C(=O)NCCc4ccccc4)sc3nc12 | · | · | -4.3 | i | 0.2
Cc1cc(=O)oc2cc3c(cc12)OCCO3 | -2.0 | -5.0 | 0.7 | i | ?
Cc1cc(NCCOCCO)n2c(nc3ccccc32)c1C#N | · | · | -1.4 | i | 21.3*
Cc1cccc(NC(=O)CSc2cc(C)c(C#N)c3nc4ccccc4n23)c1 | 29.7 | 80.2* | 2.9 | i | 0.3
Nc1ccccc1-c1nc2ccccc2s1 | 21.6 | 55.1* | 3.9 | i | 4.9
O=C(NCc1nnc(SCC(=O)N2CCCCCC2)o1)c1ccccc1F | · | · | -4.9 | i | -1.0
CCC(=O)Nc1cc(C)c(NC(=O)CCc2ccccc2)cn1 | 29.0 | 88.8* | 1.4 | i | 39.6*
O=C(Nc1ccnn1C1CCN(Cc2ccn[nH]2)CC1)c1ccccc1 | · | · | 11.5 | i | 2.4
COc1cccc2c(=O)ccoc12 | 3.2 | -4.7 | -12.7 | i | 0.1
COc1c(C)cc(Br)cc1C(=O)Nc1ccc(S(N)(=O)=O)cc1 | -3.5 | -0.7 | -0.9 | · | -1.0
CCN(CC)CCCN1C(=O)C(=O)/C(=C(/O)c2ccc(C)cc2)C1c1ccccn1 (stereo not given) | -1.3 | -7.2 | 3.2 | i | 1.6
CCOc1cc(C(=O)Nc2cc(C)ccn2)cc(OCC)c1OCC | -6.3 | -5.4 | -2.3 | i | -6.8
CCCCNC(=O)c1cc2c(=O)n3cccc(C)c3nc2n(CCN2CCOCC2)c1=N | 99.9* | 61.6* | -6.6 | i | 149.7*
CS(=O)(=O)N(CC(=O)Nc1cccc([N+](=O)[O-])c1)c1cccc(F)c1 | -1.2 | -0.9 | 4.7 | i | 1.3
COc1ccc(C(=O)N=c2c(C#N)cc3c(=O)n4cccc(C)c4nc3n2Cc2ccco2)cc1 | 69.9* | · | 2.8 | i | 78.2*
COc1ccc(NC(=O)c2cc(S(=O)(=O)N3CCOCC3)cn2C)cc1Cl | · | · | 2.5 | i | -1.3
COc1ccccc1-n1c([S-])c(C(=O)Nc2ccccc2C(F)(F)F)[n+]2ccc(C(=O)NCCO)cc12 | 6.3 | 2.5 | 3.6 | i | 19.8*
Cc1ccc(CN2CC(C(=O)Nc3cccc(S(=O)(=O)N4CCCCC4)c3)CC2=O)cc1 (stereo not given) | -1.8 | -3.7 | -1.6 | i | 2.8
COc1ccc(Cl)cc1C(=O)Nc1ccc2c(c1)OCO2 | -0.5 | -1.8 | 3.5 | + | 2.8
N#CC1=C(N)SC(N)=C(C#N)C1c1ccoc1 | 12.6 | -28.3 | -7.5 | i | 40.1*
COC(=O)[C@@H](NC(=O)N1CCN(C(=O)C2COc3ccccc3O2)CC1)C(C)C (stereo not given in full) | · | · | 6.7 | i | 0.4
CCOC(=O)C1(Cc2cccc(OC)c2)CCN(Cc2cccnc2)CC1 | · | · | 5.3 | i | 55.5*
Cc1cccn2c(=O)c3cc(C(=O)NCc4cccnc4)c(=N)n(C)c3nc12 | 98.4* | 74.2* | · | · | ·
COc1ccc(C)cc1N(CC(=O)N/N=C/c1ccc2c(c1)OCO2)S(C)(=O)=O | -0.7 | -1.1 | -4.4 | i | 2.8
Nc1[nH]c(=O)nc(Nc2ccccc2)c1N=O | · | · | 4.1 | i | 37.8*
